Data taken from ChEMBL document CHEMBL1151472, “In vitro interactions between tacrolimus and azoles against Candida albicans determined by different methods” (2008).
In brackets after ≈: the same amount, converted by molar mass.

How the values were obtained:
Type in all cases: functional
Candida albicans [1] = assay: Antimicrobial activity against azole-resistant Candida albicans isolate CA16 cotreated with calcineurin signaling inhibitor Tacrolimus after 48 hrs by microdilution checkerboard technique; conditions: isolate CA16, 48 h
How it was run: (§1)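 Checkerboard microdilution in MOPS-buffered RPMI 1640 (pH 7.0, 2% dextrose) with 2.5 × 10^3 CFU/ml for 48 h at 35°C. Final FK506 was 0.002–0.125 μg/ml. Azole finals were FLC 0.125–128 μg/ml, and ITR and VRC 0.008–8 μg/ml. MIC80 is an 80% OD492 decrease vs drug-free control. Interaction was scored by FICI (synergy ≤0.5, antagonism >4) and by ΔE from triplicates.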

Candida albicans [2] = assay: Antimicrobial activity against azole-resistant Candida albicans isolate CA10 assessed as growth at 2 ug/ml cotreated with 0.063 ug/ml calcineurin signaling inhibitor tacrolimus after 48 hrs by microdilution checkerboard technique relative to control; parameters: scale not given: the % may be the effect or the level left
How it was run: (§2)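 Checkerboard microdilution in MOPS-buffered RPMI 1640 (pH 7.0, 2% dextrose). Final ranges: azole 0.125–128 μg/ml (FLC) or 0.008–8 μg/ml (ITR, VRC), tacrolimus 0.002–0.125 μg/ml; solvent 1% in single-drug wells. Inoculum 2.5 × 10^3 CFU/ml, 35°C, 48 h. Growth % = background-subtracted OD492 of each well / drug-free well. Triplicate on different days.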

Candida albicans [3] = assay: Antimicrobial activity against azole-resistant Candida albicans isolate CA10 assessed as growth at 2 ug/ml cotreated with 0.016 ug/ml calcineurin signaling inhibitor Tacrolimus after 48 hrs by microdilution checkboard technique relative to control; parameters: scale not given: the % may be the effect or the level left; how it was run: as §2
Candida albicans [4] = assay: Antimicrobial activity against azole-susceptible Candida albicans isolate CA12 after 48 hrs by broth microdilution method; conditions: isolate CA12, 48 h
How it was run: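 CLSI M27-A2 broth microdilution was run in RPMI 1640 (pH 7.0, 2% dextrose, 0.165 M MOPS). Inoculum was 2.5 × 10^3 CFU/ml, incubated 35°C for 48 h without shaking. Plates were read visually (0–5 scale) and at OD 492 nm. MIC80 = lowest concentration giving an 80% absorbance decrease vs drug-free control. Triplicate.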

Candida albicans [5] = assay: Antimicrobial activity against azole-resistant Candida albicans isolate CA10 assessed as growth at 16 ug/ml co-treated with 0.004 ug/ml calcineurin signaling inhibitor tacrolimus after 48 hrs by microdilution checkboard technique relative to control; parameters: scale not given: the % may be the effect or the level left; how it was run: as §2
Candida albicans [6] = assay: Antimicrobial activity against azole-resistant Candida albicans isolate CA10 assessed as growth at 0.125 ug/ml cotreated with 0.063 ug/ml calcineurin signaling inhibitor Tacrolimus after 48 hrs by microdilution checkboard technique relative to control; parameters: scale not given: the % may be the effect or the level left; how it was run: as §2
Candida albicans [7] = assay: Antimicrobial activity against azole-resistant Candida albicans isolate CA10 assessed as growth at 4 ug/ml cotreated with 0.004 ug/ml calcineurin signaling inhibitor tacrolimus after 48 hrs by microdilution checkerboard technique relative to control; parameters: scale not given: the % may be the effect or the level left
How it was run: (§3)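 CA10 in RPMI 1640 with 2% dextrose and 0.165 M MOPS, pH 7.0. Checkerboard used twofold dilutions, with azole alone in row H and the drug-free growth control in well H1. Final inoculum was 2.5 × 10^3 CFU/ml, incubated 35°C for 48 h, with OD read at 492 nm. Growth % = background-subtracted well OD / drug-free well OD. Run in triplicate on different days.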

Candida albicans [8] = assay: Antimicrobial activity against azole-resistant Candida albicans isolate CA10 assessed as growth at 16 ug/ml cotreated with 0.008 ug/ml calcineurin signaling inhibitor tacrolimus after 48 hrs by microdilution checkerboard technique relative to control; parameters: scale not given: the % may be the effect or the level left; how it was run: as §2
Candida albicans [9] = assay: Antimicrobial activity against azole-resistant Candida albicans isolate CA10 assessed as growth at 0.25 ug/ml after 48 hrs by microdilution checkerboard technique relative to control
How it was run: (§4)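 Checkerboard microdilution in RPMI 1640 (pH 7.0, 2% dextrose, 0.165 M MOPS). Azole dilutions run along columns and FK506 along rows, at 4× final concentration. Final inoculum 2.5 × 10^3 CFU/ml from Sabouraud-subcultured cells. Incubated 35°C for 48 h; OD read at 492 nm. Background from microorganism-free plates subtracted. Growth % = well OD / drug-free well OD. Triplicate on different days, values averaged.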

Candida albicans [10] = assay: Antimicrobial activity against azole-resistant Candida albicans isolate CA10 assessed as growth at 0.5 ug/ml cotreated with 0.063 ug/ml calcineurin signaling inhibitor Tacrolimus after 48 hrs by microdilution checkboard technique relative to control; parameters: scale not given: the % may be the effect or the level left; how it was run: as §2
Candida albicans [11] = assay: Antimicrobial activity against azole-resistant Candida albicans isolate CA10 assessed as growth at 0.031 ug/ml after 48 hrs by microdilution checkerboard technique relative to control; how it was run: as §4
Candida albicans [12] = assay: Antimicrobial activity against azole-resistant Candida albicans isolate CA10 assessed as growth at 0.004 ug/ml after 48 hrs by microdilution checkerboard technique relative to control; how it was run: as §2
Candida albicans [13] = assay: Antimicrobial activity against azole-resistant Candida albicans isolate CA10 assessed as growth at 0.25 ug/ml cotreated with 0.004 ug/ml calcineurin signaling inhibitor Tacrolimus after 48 hrs by microdilution checkboard technique relative to control; parameters: scale not given: the % may be the effect or the level left; how it was run: as §4
Candida albicans [14] = assay: Antimicrobial activity against azole-resistant Candida albicans isolate CA10 assessed as growth at 0.5 ug/ml co-treated with 0.016 ug/ml calcineurin signaling inhibitor tacrolimus after 48 hrs by microdilution checkboard technique relative to control; parameters: scale not given: the % may be the effect or the level left; how it was run: as §2
Candida albicans [15] = assay: Antimicrobial activity against azole-resistant Candida albicans isolate CA137 cotreated with calcineurin signaling inhibitor Tacrolimus after 48 hrs by microdilution checkerboard technique; conditions: isolate CA137, 48 h; how it was run: as §1
Candida albicans [16] = assay: Antimicrobial activity against azole-resistant Candida albicans isolate CA10 assessed as growth at 16 ug/ml co-treated with 0.031 ug/ml calcineurin signaling inhibitor tacrolimus after 48 hrs by microdilution checkboard technique relative to control; parameters: scale not given: the % may be the effect or the level left; how it was run: as §4
Candida albicans [17] = assay: Antimicrobial activity against azole-resistant Candida albicans isolate CA10 assessed as growth at 32 ug/ml co-treated with 0.125 ug/ml calcineurin signaling inhibitor tacrolimus after 48 hrs by microdilution checkboard technique relative to control; parameters: scale not given: the % may be the effect or the level left; how it was run: as §3
Candida albicans [18] = assay: Antimicrobial activity against azole-resistant Candida albicans isolate CA10 assessed as growth at 64 ug/ml co-treated with 0.016 ug/ml calcineurin signaling inhibitor tacrolimus after 48 hrs by microdilution checkboard technique relative to control; parameters: scale not given: the % may be the effect or the level left; how it was run: as §3
Candida albicans [19] = assay: Antimicrobial activity against azole-susceptible Candida albicans isolate CA14 assessed as lof reduction in colony count at 10 ug/ml cotreated with calcineurin signaling inhibitor Tacrolimus after 48 hrs by XTT assay
How it was run: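 Same time-kill setup (10^5 CFU/ml start, azole ± 0.016 μg/ml FK506, 35°C). At each time point, aliquots were mixed 1:1 with XTT (0.5 g/liter in Ringer's lactate) plus 10 μM menadione final. Incubation was in the dark for up to 2 h at 35°C, then formazan was read at 492 nm. OD was converted to CFU via a standard curve (Y = 4.2610x + 4.2087). Triplicate.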

Candida albicans [20] = assay: Antimicrobial activity against azole-resistant Candida albicans isolate CA10 assessed as growth at 2 ug/ml cotreated with 0.125 ug/ml calcineurin signaling inhibitor tacrolimus after 48 hrs by microdilution checkerboard technique relative to control; parameters: scale not given: the % may be the effect or the level left; how it was run: as §2
Candida albicans [21] = assay: Antimicrobial activity against azole-resistant Candida albicans isolate CA10 assessed as growth at 4 ug/ml cotreated with 0.063 ug/ml calcineurin signaling inhibitor Tacrolimus after 48 hrs by microdilution checkboard technique relative to control; parameters: scale not given: the % may be the effect or the level left; how it was run: as §3

`OC(Cn1cncn1)(Cn1cncn1)c1ccc(F)cc1F` [FLUCONAZOLE] showed an MIC (Candida albicans [1]) of 0.5 µg/mL, an Activity (Candida albicans [2]) of 13% and an Activity (Candida albicans [3]) of 20%. It also gave an MIC (Candida albicans [4]) of 4 µg/mL (≈ 13.1 µM), an Activity (Candida albicans [5]) of 35% and an Activity (Candida albicans [6]) of 27%. For the same compound, the Activity (Candida albicans [7]) was 46%, the Activity (Candida albicans [8]) was 24% and the Activity (Candida albicans [9]) was 63%. For the same compound, the Activity (Candida albicans [10]) was 13%, the Activity (Candida albicans [11]) was 93% and the Activity (Candida albicans [12]) was 99%. For the same compound, the Activity (Candida albicans [13]) was 42%, the Activity (Candida albicans [14]) was 21% and the MIC (Candida albicans [15]) was 0.5 µg/mL. It also gave an Activity (Candida albicans [16]) of 15%, an Activity (Candida albicans [17]) of 0% and an Activity (Candida albicans [18]) of 16%. The Activity (Candida albicans [19]) was 1.51, the Activity (Candida albicans [20]) was 12% and the Activity (Candida albicans [21]) was 13%.
